Assay outcomes deposited in PubChem BioAssay by several laboratories.
GSIS activator – GLuc luminescence reporter in INS-1E cells, primary screen for activators of glucose-dependent secretion of insulin | INS-1E GLuc reporter insulin secretion, 2-3 h | activation, % at 16.6 µM | hit rate 0.61% among 370,000;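 active means lowest replicate activation of at least 40%, so every replicate reaches that level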;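 further: 0% = median of neutral control wells and 100% = median of IBMX positive control wells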
FXN GAA850 act – increases GAA850 frataxin promoter reporter activity; HEK293 lucGAA850 FXN promoter luciferase reporter, 24 h; percent of 10 µM SAHA response; activation, % at 6 µM; hit rate 0.56% among 360,000;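 active means activation above the average of all compounds screened plus 3 SD, cutoff fixed separately per campaign, cut at about 7.5% in these data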;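 further: 0% = DMSO wells and 100% = 10 µM SAHA wells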
CaV13 FRET inh – Primary screen for inhibitors of IQ motif and Ca2+-dependent inactivation inhibitor domain binding in CACNA1D, Förster resonance energy transfer in living cells, …. HEK cells, CFP/YFP FRET ICDI-IQ, plate reader, 10 min; percent FRET-ratio fall versus neutral wells. inhibition, % at 12.3 µM. hit rate 0.098% among 340,000. AID 743397;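 active means mean replicate inhibition of at least 30% and at least 1% of replicates passing that level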;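 further: 0% = median of the neutral control wells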
Xi reactivation – activators of X-chromosome reactivation in mouse fibroblasts; hit rate 0.055% among 360,000; AID 743238; activation, % at 7.58 µM; XiGFP mouse fibroblasts, % GFP-positive cells imaging, 3 d; cells co-treated with 5-aza-dC sensitizer; scaled so ellipticine positive control = 100%;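 active means mean normalized replicate activation at least 10% and every replicate at or above 10%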;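 further: 0% = median of on-plate neutral control wells and 100% = ellipticine 6 µM median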
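assay system = SV40-immortalized XiGFP fibroblast cells, line 68-5-11 | buffer or medium = DMEM plus 5-aza-dC sensitizer | doses = single-point pinned compound dosing | times = 3-day compound exposure, then 15 min fixation at room temperature | benchmarks = positive control ellipticine, 6 µM final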
Starred values were filed as active, the others as inactive; · = not tested or not shown; + = active, no number; ! = not confirmed by another sample. Shown are actives, neighbours in structure and some others; about 1% of the full set was active somewhere.

SMILES	GSIS activator	FXN GAA850 act	CaV13 FRET inh	Xi reactivation
CCS(=O)(=O)Nc1ccc2c(c1)C(=O)N(C)[C@H]1CC[C@@H](CC(=O)NCc3ccc(OC)cc3)O[C@H]1CO2	9	·	·	0
Nc1ccc(O)c(-c2nc3ccccc3s2)c1	·	2	-5	·
O=C(CCN1CCCCC1)c1ccccc1	-5	0	-7	·
C=C1C(=O)OC2C1CCC(C)=C1C(=O)C3OC3(C)C12 (configuration not stated)	134*	-13	·	·
O=c1[nH]c2ccccc2c2ccccc12	1	5	-5	0
CN1C(=O)c2cc(NC(=O)c3ccccc3Cl)ccc2OC[C@H]2O[C@H](CC(=O)O)CC[C@@H]21	4	·	·	0
Cc1cc(SCC(=O)N(CC(C)C)c2c(N)n(CC(C)C)c(=O)[nH]c2=O)nc2ccccc12	-8	-2	-6	0
N#Cc1ccccc1Cn1c(=O)n(CCCC(=O)NCc2ccc3c(c2)OCO3)c(=O)c2ccccc21	7	3	-8	·
O=C(c1ccccc1)N1CCCCC1	9	-2	·	·
OCCN1CCN(CC(O)COCCOc2ccc(Br)cc2)CC1 (configuration not stated)	0	1	-18	0
CSc1nc(N)n2nc(C(C)(C)C)cc2n1	54*	4	-5	0
CCc1ccc(OCC(=O)NNC(=S)NC(=O)C2CC2)c(Br)c1	·	0	-7	0
CCN(CC)S(=O)(=O)c1ccc(C)c(NC(=O)CSc2ncc(C(F)(F)F)cc2Cl)c1	169*	0	-5	0
COc1ccc(C(=O)Cc2ccccc2)cc1OC	29	3	-7	·
CCOC(=O)c1ccccc1NC(=O)COc1ccccc1	·	2	·	·
C[C@@H]1CN([C@@H](C)CO)C(=O)c2cc(C#Cc3ccccc3F)cnc2O[C@H]1CN(C)S(=O)(=O)c1ccccc1F	4	·	·	0
CCc1ccc(C2NC(=S)NC3=C2C(=O)N(c2ccccc2OC)C(c2ccc(CC)cc2)N3)cc1 (configuration not stated)	127*	1	·	·
O=C(N/N=C/c1cc(Cl)ccc1O)c1ccc(Br)cc1	41*	-4	-6	0
Cc1ccc2c(c1)sc[n+]2Cc1ccccc1	10	10*	-8	·
C[C@@H](CC#N)CN1CC[C@H](C(C)(C)C)CCC1=O	2	1	34*	0
COc1ccc(NC(=O)Nc2ccc3c(c2)CC(=O)N([C@H](C)CO)C[C@H](C)[C@@H](CN(C)C(=O)Nc2ccc(F)cc2)O3)cc1	10	·	·	-1
C[C@H](CO)N1C[C@H](C)[C@H](CN(C)C(=O)Nc2ccccc2)Oc2c(cccc2N(C)C)C1=O	21	·	·	0
CCOc1nc(NC(=O)NC(=O)c2ccccc2)nc(-c2ccccc2)n1	9	0	-5	0
O=C(CCCN1CCOCC1)c1ccc2c(c1)OCCO2	·	6	·	·
Cc1cccc(N2CCN(C(=O)C3CCN(c4nnc(-n5cccc5)s4)CC3)CC2C)c1 (configuration not stated)	-19	1	11	1
SMILES	GSIS activator	FXN GAA850 act	CaV13 FRET inh	Xi reactivation
COc1cccc(C(=O)OCCCOC(=O)c2cccc(OC)c2OC)c1OC	42*	1	-6	0
CC(C)(C)c1cc(NCCCn2ccnc2)n2ncc(-c3ccc(Cl)cc3)c2n1	817*	-1	-5	·
COC(=O)/C=C1\OCc2cc(OC)c(OC)cc21	55*	·	-17	0
O=c1[nH]c(=O)n(Cc2ccco2)c2c1C(C(F)(F)F)(C(F)(F)F)N=C(CCC1CCCCC1)N2	·	-3	-6	·
COc1ccc(Nc2cc(C)nc3ccccc23)cc1	42*	-1	-7	·
COc1ccc(NC(=O)N(C)C[C@H]2Oc3ccc(NS(=O)(=O)c4ccc(F)cc4)cc3CC(=O)N([C@@H](C)CO)C[C@H]2C)cc1	-12	·	·	-1
Cn1nnnc1Sc1ncnc2scc(-c3ccccc3)c12	45*	-2	-4	·
COc1ccc(CCNC(=O)C(C)Sc2ccc(C)cc2)cc1OC (configuration not stated)	53*	2	-3	0
CCCCCc1cc(=O)oc2c(C(CCN3CCCC(C)C3)c3ccc(OC)cc3)c(OC)cc(OC)c12 (configuration not stated)	339*	-2	-4	0
COc1ccc(/C=N/NC(=O)c2ccc(COc3ccccc3Cl)o2)c(OC)c1C	152*	0	-5	0
FC(F)(F)c1ccc(Cl)c(-n2c(Cc3cccs3)n[nH]c2=S)c1	41*	3	-4	0
COc1cc2c3nnc(-c4ccc(F)cc4)c-3cn(Cc3ccccc3F)c2cc1OC	12	6	-61	114*
O=CNc1ccc2c3c(cccc13)-c1ccccc1-2	2	1	-12	55*
N=c1n(CCN2CCOCC2)c2ccccc2n1CC(O)COc1ccccc1 (configuration not stated)	·	1	-7	·
O=C1Nc2cnc(Cl)nc2Nc2ccccc21	87*	·	-7	0
COc1cc(-c2nnc(-c3cccs3)o2)cc(OC)c1OC	·	2	·	·
COc1ccc(C2=NN(C(=O)CCCC(=O)O)C(c3cccs3)C2)cc1OC (configuration not stated)	104*	4	-3	0
COC(=O)C1=C(C)NC(=S)NC1c1cccc(OC)c1 (configuration not stated)	44*	·	-2	0
COc1ccc(-c2ccc3oc(-c4ccc(OC)cc4)c(C#CCCO)c3c2)cc1	67*	-4	-10	0
O=C(CCl)N(Cc1ccccc1)c1ccccc1	-2	-12	-4	0
CCNC(=O)[C@@H]1[C@@H](CO)[C@@H]2Cn3c(ccc(-c4ccccc4)c3=O)[C@@H]2N1C(=O)C1CC1	0	·	·	1
COc1ccc(C(=O)NC(=S)Nc2ccc3c4c(cccc24)CC3)cc1OC	96*	1	-4	0
COc1ccc(NC(=O)N2CCCC2C(=O)NCc2ccc(F)cc2)cc1 (configuration not stated)	·	-1	·	·
